{
  "source": "ChEMBL document CHEMBL1136924",
  "about": "(J Med Chem, 2009)",
  "key": {"[1]": {"molecular_target": "T1, 5-hydroxytryptamine receptor 1A (Rattus norvegicus, UniProt P19327)", "T1 sequence (P19327 whole entry)": "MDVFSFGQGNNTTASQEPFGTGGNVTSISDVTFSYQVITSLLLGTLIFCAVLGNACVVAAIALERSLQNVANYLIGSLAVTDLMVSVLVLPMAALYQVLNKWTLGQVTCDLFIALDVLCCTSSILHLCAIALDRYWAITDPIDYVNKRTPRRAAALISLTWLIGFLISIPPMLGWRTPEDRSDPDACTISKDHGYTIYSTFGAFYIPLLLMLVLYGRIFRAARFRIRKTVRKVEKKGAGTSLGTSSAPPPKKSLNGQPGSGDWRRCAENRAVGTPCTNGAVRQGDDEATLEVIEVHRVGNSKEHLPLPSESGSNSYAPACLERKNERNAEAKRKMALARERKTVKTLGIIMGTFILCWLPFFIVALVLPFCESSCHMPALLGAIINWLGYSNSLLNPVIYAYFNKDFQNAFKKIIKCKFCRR", "experiment": "Displacement of [3H]8-OHDPAT from 5HT1A receptor in rat hippocampus", "assay_type": "tissue-based"}, "[2]": {"molecular_target": "5-hydroxytryptamine receptor 4 (Cavia porcellus, UniProt O70528)", "sequence (O70528 whole entry)": "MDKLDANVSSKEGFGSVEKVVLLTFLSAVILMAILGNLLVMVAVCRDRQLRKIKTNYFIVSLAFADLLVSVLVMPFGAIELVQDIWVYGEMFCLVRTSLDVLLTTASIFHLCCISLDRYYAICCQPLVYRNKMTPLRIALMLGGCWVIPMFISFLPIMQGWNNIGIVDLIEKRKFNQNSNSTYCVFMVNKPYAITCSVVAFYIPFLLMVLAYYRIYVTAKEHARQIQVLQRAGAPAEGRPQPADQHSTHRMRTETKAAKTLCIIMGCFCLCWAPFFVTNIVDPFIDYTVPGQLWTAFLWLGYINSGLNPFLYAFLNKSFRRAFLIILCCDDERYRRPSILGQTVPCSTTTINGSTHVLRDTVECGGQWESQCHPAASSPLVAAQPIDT", "experiment": "Displacement of [3H]GR-113808 from 5HT4 receptor in guinea pig striatum"}, "[3]": {"molecular_target": "T2, Adrenergic receptor alpha-1 (Rattus norvegicus, UniProt P15823+P23944+P43140)", "T2 sequence (P15823 whole entry)": "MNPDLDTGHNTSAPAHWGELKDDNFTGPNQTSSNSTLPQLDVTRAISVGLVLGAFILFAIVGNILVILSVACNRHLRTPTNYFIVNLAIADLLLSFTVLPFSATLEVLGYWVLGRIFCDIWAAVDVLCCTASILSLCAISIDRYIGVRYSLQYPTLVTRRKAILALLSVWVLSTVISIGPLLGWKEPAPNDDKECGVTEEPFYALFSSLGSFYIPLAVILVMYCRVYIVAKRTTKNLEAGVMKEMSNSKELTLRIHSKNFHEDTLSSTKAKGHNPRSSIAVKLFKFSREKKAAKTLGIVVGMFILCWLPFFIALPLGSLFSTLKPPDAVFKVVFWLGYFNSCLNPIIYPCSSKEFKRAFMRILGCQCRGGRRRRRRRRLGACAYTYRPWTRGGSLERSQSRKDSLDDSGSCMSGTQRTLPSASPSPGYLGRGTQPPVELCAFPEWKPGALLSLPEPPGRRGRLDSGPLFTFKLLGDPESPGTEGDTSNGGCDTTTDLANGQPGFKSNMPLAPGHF", "T2 sequence (P23944 whole entry)": "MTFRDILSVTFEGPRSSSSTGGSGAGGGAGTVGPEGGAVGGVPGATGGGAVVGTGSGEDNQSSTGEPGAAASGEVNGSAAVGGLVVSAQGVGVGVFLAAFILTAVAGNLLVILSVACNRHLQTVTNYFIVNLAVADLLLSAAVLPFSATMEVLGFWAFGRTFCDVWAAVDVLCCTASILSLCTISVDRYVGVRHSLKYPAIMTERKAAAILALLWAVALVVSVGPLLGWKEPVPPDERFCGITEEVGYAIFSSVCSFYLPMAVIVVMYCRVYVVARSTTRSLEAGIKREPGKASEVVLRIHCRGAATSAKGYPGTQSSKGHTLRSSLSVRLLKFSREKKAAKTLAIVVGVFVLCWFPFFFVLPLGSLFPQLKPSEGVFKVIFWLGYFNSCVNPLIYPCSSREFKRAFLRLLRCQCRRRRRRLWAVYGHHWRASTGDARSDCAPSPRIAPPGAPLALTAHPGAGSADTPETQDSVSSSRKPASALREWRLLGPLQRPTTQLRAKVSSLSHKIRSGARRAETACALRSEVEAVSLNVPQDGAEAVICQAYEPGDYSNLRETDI", "T2 sequence (P43140 whole entry)": "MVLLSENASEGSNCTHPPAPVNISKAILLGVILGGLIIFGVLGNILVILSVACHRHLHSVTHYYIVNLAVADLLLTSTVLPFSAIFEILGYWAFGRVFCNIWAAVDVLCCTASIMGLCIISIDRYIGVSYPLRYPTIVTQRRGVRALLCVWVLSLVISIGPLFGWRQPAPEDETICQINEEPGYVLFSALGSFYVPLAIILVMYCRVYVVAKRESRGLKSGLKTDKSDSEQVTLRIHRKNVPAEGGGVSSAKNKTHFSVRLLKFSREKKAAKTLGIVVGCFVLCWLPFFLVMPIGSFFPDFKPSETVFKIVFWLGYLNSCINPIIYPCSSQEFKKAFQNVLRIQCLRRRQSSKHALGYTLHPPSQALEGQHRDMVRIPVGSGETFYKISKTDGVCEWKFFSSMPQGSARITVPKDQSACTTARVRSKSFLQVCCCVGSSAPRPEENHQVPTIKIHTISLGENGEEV", "experiment": "Displacement of [3H]prazosin from adrenergic alpha1 receptor in rat cortex"}, "D(1A) dopamine receptor": {"molecular_target": "D(1A) dopamine receptor (Rattus norvegicus, UniProt P18901)", "sequence (P18901 whole entry)": "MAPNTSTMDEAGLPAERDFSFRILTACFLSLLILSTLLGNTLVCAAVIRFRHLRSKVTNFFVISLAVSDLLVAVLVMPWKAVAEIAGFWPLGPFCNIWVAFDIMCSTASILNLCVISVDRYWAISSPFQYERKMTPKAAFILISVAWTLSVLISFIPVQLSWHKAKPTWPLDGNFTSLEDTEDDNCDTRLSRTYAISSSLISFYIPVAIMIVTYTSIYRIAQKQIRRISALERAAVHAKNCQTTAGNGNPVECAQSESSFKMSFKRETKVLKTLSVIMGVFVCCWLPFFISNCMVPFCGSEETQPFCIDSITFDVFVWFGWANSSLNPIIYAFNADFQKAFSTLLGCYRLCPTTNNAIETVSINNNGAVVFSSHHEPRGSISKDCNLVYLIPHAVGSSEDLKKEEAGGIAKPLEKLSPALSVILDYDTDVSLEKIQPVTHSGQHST", "experiment": "Displacement of [3H]SCH-23390 from dopamine D1 receptor in rat striatum"}, "D(2) dopamine receptor": {"molecular_target": "D(2) dopamine receptor (Rattus norvegicus, UniProt P61169)", "sequence (P61169 whole entry)": "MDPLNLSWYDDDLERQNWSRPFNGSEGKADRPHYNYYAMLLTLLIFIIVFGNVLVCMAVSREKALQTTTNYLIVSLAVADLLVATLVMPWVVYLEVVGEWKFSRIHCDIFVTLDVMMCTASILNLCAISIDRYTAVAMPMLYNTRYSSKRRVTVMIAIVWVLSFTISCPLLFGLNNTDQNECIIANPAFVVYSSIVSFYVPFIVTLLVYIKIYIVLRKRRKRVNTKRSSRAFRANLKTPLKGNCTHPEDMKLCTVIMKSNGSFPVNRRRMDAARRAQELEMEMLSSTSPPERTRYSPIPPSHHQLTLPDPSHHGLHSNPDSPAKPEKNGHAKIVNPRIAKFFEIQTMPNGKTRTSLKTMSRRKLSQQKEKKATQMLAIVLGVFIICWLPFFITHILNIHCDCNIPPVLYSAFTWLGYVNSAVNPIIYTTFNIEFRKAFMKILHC", "experiment": "Displacement of [3H]spiperone from dopamine D2 receptor in rat striatum"}, "[4]": {"molecular_target": "Muscarinic acetylcholine receptor", "experiment": "Displacement of [3H]QNB from muscarinic receptor in rat cortex"}, "[5]": {"molecular_target": "T3, 5-hydroxytryptamine receptor 3A (Cavia porcellus) (UniProt O70212)", "T3 sequence (whole entry)": "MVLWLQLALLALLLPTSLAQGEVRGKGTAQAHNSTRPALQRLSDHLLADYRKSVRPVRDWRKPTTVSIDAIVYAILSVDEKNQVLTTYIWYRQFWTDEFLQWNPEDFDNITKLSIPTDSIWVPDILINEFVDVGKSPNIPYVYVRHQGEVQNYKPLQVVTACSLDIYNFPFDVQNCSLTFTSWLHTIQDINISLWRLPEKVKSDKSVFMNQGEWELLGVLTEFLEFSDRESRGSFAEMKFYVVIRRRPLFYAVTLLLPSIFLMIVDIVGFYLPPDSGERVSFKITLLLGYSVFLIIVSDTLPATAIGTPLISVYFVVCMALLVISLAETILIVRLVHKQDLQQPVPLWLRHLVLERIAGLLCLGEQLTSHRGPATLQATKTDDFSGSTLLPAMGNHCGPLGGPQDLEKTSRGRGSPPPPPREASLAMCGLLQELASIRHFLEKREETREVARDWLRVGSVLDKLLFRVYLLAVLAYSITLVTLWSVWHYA", "experiment": "Agonist activity at 5HT3 receptor in voltage-stimulated guinea pig left atrium assessed as positive inotropic potency at 100 uM", "assay_type": "functional, tissue-based", "conditions": "Cardiac atrium", "procedure,_shortened": "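Guinea pig left and right atria were hung in a 15 mL bath of PSS (pH 7.4, 95% O2-5% CO2, 35 °C) with ketanserin 1 µM. The right atrium beat spontaneously; the left was paced at 1 Hz. Cumulative doses (0.1-100 µM; DMSO ≤0.3%) were added after 45-60 min stabilization. Rate or isometric force was recorded. EC50 came from Probit analysis, n≥4. Intrinsic activity was taken relative to 5-HT.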"}, "[6]": {"molecular_target": "T3, 5-hydroxytryptamine receptor 3A (Cavia porcellus)", "experiment": "Agonist activity at 5HT3 receptor in guinea pig thoracic aorta assessed as positive contractility potency at 100 uM", "assay_type": "functional, tissue-based", "procedure,_shortened": "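Guinea pig aortic helicoidal strips in PSS at 35 °C, aerated, under 1 g resting force, washed every 20 min for 1 h. Compounds added cumulatively 0.1-100 µM (DMSO vehicle); isometric contraction recorded.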"}},
  "note": "Activity calls are given as the source filed them. No cut-off for these calls is given here.",
  "data": [
    {"compound": "N[C@@H](CN1CCN(c2nc3cc(F)ccc3n3cccc23)CC1)C(=O)O", "values": [
      {"measurement": "Ki", "setting": "[1]", "result": 0.446, "unit": "µM"},
      {"measurement": "Ki", "setting": "[2]", "result": "> 10", "unit": "µM"},
      {"measurement": "Ki", "setting": "[3]", "result": "> 10", "unit": "µM"},
      {"measurement": "Ki", "setting": "D(1A) dopamine receptor", "result": "> 10", "unit": "µM"},
      {"measurement": "Ki", "setting": "D(2) dopamine receptor", "result": "> 10", "unit": "µM"},
      {"measurement": "Ki", "setting": "[4]", "result": "> 10", "unit": "µM"},
      {"measurement": "pD2", "setting": "[5]", "result": "inactive"},
      {"measurement": "pD2", "setting": "[6]", "result": "inactive"}
    ]},
    {"compound": "N/C(CN1CCN(c2nc3cc(F)ccc3n3cccc23)CC1)=N\\O", "values": [
      {"measurement": "Ki", "setting": "[1]", "result": "> 10", "unit": "µM"},
      {"measurement": "Ki", "setting": "[2]", "result": "> 10", "unit": "µM"},
      {"measurement": "Ki", "setting": "[3]", "result": "> 10", "unit": "µM"},
      {"measurement": "Ki", "setting": "D(1A) dopamine receptor", "result": "> 10", "unit": "µM"},
      {"measurement": "Ki", "setting": "D(2) dopamine receptor", "result": "> 10", "unit": "µM"},
      {"measurement": "Ki", "setting": "[4]", "result": "> 10", "unit": "µM"},
      {"measurement": "pD2", "setting": "[5]", "result": "inactive"},
      {"measurement": "pD2", "setting": "[6]", "result": "inactive"}
    ]}
  ]
}
